Data set [1] can be described thus: Second order oxidation rate constant determined by using Ferricyanide. Format: ADME. The method in brief: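 Oxidation by ferricyanide under pseudo-first-order conditions, with Fe(CN)6^3- in large excess over the dihydro carrier and pH held constant. Pseudo-first-order rates were measured at several ferricyanide concentrations, and the second-order oxidation rate constant (Ko) was derived from them.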

Data set [2] in a line: Half life of compound when water is added (0.15u) in pH 7.4 phosphate buffer (0.05 M) at 37 degree C. Format: ADME. The method in brief: (§1)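 Chemical stability: compound added from freshly prepared 8 mM DMSO stock into 0.05 M phosphate buffer (μ = 0.15), pH 7.4, at 37 °C. Samples drawn at intervals and injected directly onto reversed-phase HPLC with UV detection. Buffer pH checked before and after. Disappearance followed first-order kinetics, giving apparent rate constants. Half-life in minutes.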

The nature of data set [3]: Half life of compound (0.15u) in pH 7.4 phosphate buffer (0.05 M) at 37 degree C. The data set is classed as ADME. The method in brief: as §1
The subject of data set [4] is Homo sapiens. Put plainly: Concentration of compound in human blood tissues after intravenous administration of 2 g dose. Format: ADME, organism-based.
Data set [5] relates to Homo sapiens. Put plainly: Concentration of compound in human brain tissues after intravenous administration of 2 g dose. The data set is classed as ADME, organism-based. Particulars: in vivo.
A short description of data set [6]: Dissociation constant of the compound. The data set is classed as physicochemical.
Data set [7] is described as follows: Partition coefficient (logP). The data set is classed as physicochemical. Particulars: octanol/water.
Data set [8] in a line: Stability in aqueous buffer at pH 7.4. The data set is classed as physicochemical. The method in brief: as §1

Molecule `CN1C=CCC(C(=O)NCCOC(=O)C2N3C(=O)[C@@H](NC(=O)Cc4ccccc4)[C@H]3SC2(C)C)=C1` (stereo partly specified) gave a Ko in data set [1] of 26.08 M⁻¹ s⁻¹. The half-life in data set [2] turned out to be 2.47 h; in data set [3], 0.213 h.

Take `CC1(C)S[C@@H]2[C@H](NC(=O)Cc3ccccc3)C(=O)N2[C@H]1C(=O)O` [PENICILLIN G]: the Concentration in data set [4] came out at 7.5 µg/mL; in data set [5] it was 0.32 µg/mL. The molecule further came in with a pKa in data set [6] of 2.6. This molecule gave a logP in data set [7] of 1.76. Molecule `C[n+]1cccc(C(=O)NCCOC(=O)C2N3C(=O)[C@@H](NC(=O)Cc4ccccc4)[C@H]3SC2(C)C)c1.[I-]` (stereo partly specified) came in with a half-life in data set [2] of 3.26 h. Same read-out and setting: to `C[n+]1cccc(C(=O)OCCOC(=O)C2N3C(=O)[C@@H](NC(=O)Cc4ccccc4)[C@H]3SC2(C)C)c1.[I-]` (stereo partly specified) belongs 0.615 h. In data set [1], `CN1C=CCC(C(=O)OCOC(=O)C2N3C(=O)[C@@H](NC(=O)Cc4ccccc4)[C@H]3SC2(C)C)=C1` (stereo partly specified) showed a Ko of 0.53 M⁻¹ s⁻¹. In addition, the half-life came to 2.26 h in data set [2] and 1.55 h in data set [3]. The molecule `CN1C=CCC(C(=O)NCC(OC(=O)C2N3C(=O)[C@@H](NC(=O)Cc4ccccc4)[C@H]3SC2(C)C)c2ccccc2)=C1` (stereo partly specified) showed a Ko in data set [1] of 15.85 M⁻¹ s⁻¹. This molecule came in with a half-life in data set [3] of 0.587 h.

In turn, `C[n+]1cc(C(=O)NCCOC(=O)C2N3C(=O)[C@@H](NC(=O)Cc4ccccc4)[C@H]3SC2(C)C)c2ccccc2c1.[I-]` (stereo partly specified) returned a half-life in data set [2] of 6.29 h.

In data set [2], `CC(CNC(=O)c1ccc[n+](C)c1)OC(=O)C1N2C(=O)[C@@H](NC(=O)Cc3ccccc3)[C@H]2SC1(C)C.[I-]` (stereo partly specified) showed a half-life of 6.06 h.

In turn, `C[n+]1cccc(C(=O)NCC(OC(=O)C2N3C(=O)[C@@H](NC(=O)Cc4ccccc4)[C@H]3SC2(C)C)c2ccccc2)c1.[I-]` (stereo partly specified) had a half-life in data set [2] of 4.47 h. The same measure, in the same setting: with `C[n+]1cccc(C(=O)OCOC(=O)C2N3C(=O)[C@@H](NC(=O)Cc4ccccc4)[C@H]3SC2(C)C)c1.[I-]` (stereo partly specified) the figure was 0.045 h. As for `CN1C=C(C(=O)NCCOC(=O)C2N3C(=O)[C@@H](NC(=O)Cc4ccccc4)[C@H]3SC2(C)C)c2ccccc2C1` (stereo partly specified), in data set [3], the half-life was 16.5 h. On to `CC(CNC(=O)C1=CN(C)C=CC1)OC(=O)C1N2C(=O)[C@@H](NC(=O)Cc3ccccc3)[C@H]2SC1(C)C` (stereo partly specified), for which the Ko in data set [1] turned out to be 11.94 M⁻¹ s⁻¹. For the same molecule, the half-life in data set [3] was determined as 0.43 h. For `CC1(C)S[C@@H]2[C@H](NC(=O)Cc3ccccc3)C(=O)N2C1C(=O)OCCO` (stereo partly specified), the k in data set [8] came out at 0.0016 min⁻¹. This molecule displayed a half-life in data set [3] of 7.27 h. Turning to `CN1C=CCC(C(=O)OCCOC(=O)C2N3C(=O)[C@@H](NC(=O)Cc4ccccc4)[C@H]3SC2(C)C)=C1` (stereo partly specified), the Ko in data set [1] is 1.552 M⁻¹ s⁻¹. Moreover, the half-life worked out at 7.38 h in data set [2] and 1.93 h in data set [3].

Broadly, the half-life is how long it takes for the measured level to halve. A low value points to fast loss. The pKa is the pH at which an ionisable group is half protonated. Low readings indicate a group that gives up its proton readily, high ones a group that holds its proton tightly. As usually defined, the logP is the decadic logarithm of the partition coefficient of the neutral form, usually between octanol and water. Low values mean lower lipophilicity, high ones higher lipophilicity.
